ChEMBL document CHEMBL1124476, “1-(2-aminoethyl)-6-aryl-4H- [1,2,4]triazolo[4,3-a][1,4]benzodiazepines with diuretic and natriuretic activity” (J Med Chem, 1989)

Tests used:
[1] = Diuretic activity at 40 mg/kg (screening dose-55.2 umol/kg) in […] in a two stage experiment; T/C1.2 = urine vol of treated rats / urine vol of control rats; format: functional
Method in brief: (§1)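 40 mg/kg given by gavage in 25 mL/kg 0.9% saline with 0.5% (carboxymethyl)cellulose. Four rats per agent, two per metabolism cage; 20 controls; 5 h urine. T/C = treated/control urine volume. Stage-1 T/C of 1.66 or more leads to stage 2; product T/C1·T/C2 of 3.34 or more counts as active.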

[2] = Diuretic activity at 40 mg/kg (screening dose-55.2 umol/kg) in […] in a one stage experiment; T/C = urine vol of treated rats / urine vol of control rats; format: functional; method in brief: as §1
[3] = Diuretic activity at 40 mg/kg (screening dose-84 umol/kg) in male […] in a one stage experiment; T/C = urine vol of treated rats / urine vol of control rats; format: functional; method in brief: as §1
[4] = Diuretic activity at 40 mg/kg (screening dose-84 umol/kg) in male […] in a two stage experiment; T/C1.2 = urine vol of treated rats / urine vol of control rats; format: functional; method in brief: as §1
[5] = Diuretic activity at 40 mg/kg (screening dose-90.5 umol/kg) in […] in a one stage experiment; T/C = urine vol of treated rats / urine vol of control rats; format: functional; method in brief: as §1
Rattus norvegicus [6] = assay: Mean excretion of chloride in conscious rats at a dose of 3.0 mg/kg given orally; format: ADME, organism-based; parameters: dose 3 mg/kg, route oral; settings: in vivo, po
Method in brief: (§2)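 Secondary dose-response in male Sprague-Dawley rats (~160 g), fasted and hydrated as in the primary screen. Oral gavage at 0.3-100 mg/kg in 25 mL/kg saline/0.5% CMC, three cages of two rats per dose. Urine collected 5 h; Na, K, Cl, HCO3 measured. Values are mean excretion (mequiv), compared with controls at P < 0.05.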

Rattus norvegicus [7] = assay: Mean excretion of potassium in conscious rats at a dose of 100 mg/kg given orally; format: ADME, organism-based; parameters: dose 100 mg/kg, route oral; settings: in vivo, po; method in brief: as §2
Rattus norvegicus [8] = assay: Mean excretion of sodium in conscious rats at a dose of 0.3 mg/kg given orally; format: ADME, organism-based; parameters: dose 0.3 mg/kg, route oral; settings: in vivo, po
Method in brief: (§3)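 Male Sprague-Dawley rats, about 160 g, fasted 24 h and water withheld 1 1/2 h beforehand; food and water withheld during the test. Dosing by gavage with 25 mL/kg 0.9% saline containing 0.5% (carboxymethyl)cellulose, agent dissolved or suspended. Three cages of two rats each per dose, held in metabolism cages. Urine collected over 5 h. Volume given in mL, Na+ in mequiv. Significance versus control at P < 0.05.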

Rattus norvegicus [9] = assay: Mean excretion of sodium in conscious rats at a dose of 3.0 mg/kg given orally; format: ADME, organism-based; parameters: dose 3 mg/kg, route oral; settings: in vivo, po; method in brief: as §3
Rattus norvegicus [10] = organism: Rattus norvegicus; assay: […]; format: ADME, organism-based, Urine; parameters: dose 0.3 mg/kg, route oral; settings: in vivo, po, 0.3 mg/kg
Method in brief: (§4)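 Dose-response test in male Sprague-Dawley rats of about 160 g, fasted 24 h, with water withheld 1½ h before and during the test. Each rat got a single gavage of 25 mL/kg 0.9% saline with 0.5% carboxymethylcellulose carrying the agent (0.3–100 mg/kg range). Rats were housed two per metabolism cage, and urine was collected for 5 h. Mean urine volume (mL) was compared with controls (P < 0.05).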

Rattus norvegicus [11] = assay: Mean excretion of sodium in conscious rats at a dose of 30 mg/kg given orally; format: ADME, organism-based; parameters: dose 30 mg/kg, route oral; settings: in vivo, po; method in brief: as §3
Rattus norvegicus [12] = assay: Mean excretion of […] in conscious rats at a dose of 1.0 mg/kg given orally; format: ADME, organism-based; parameters: dose 1 mg/kg, route oral; settings: in vivo, po; method in brief: as §3
Rattus norvegicus [13] = assay: Mean excretion of chloride in conscious rats at a dose of 1.0 mg/kg given orally; format: ADME, organism-based; parameters: dose 1 mg/kg, route oral; settings: in vivo, po; method in brief: as §2
Rattus norvegicus [14] = assay: Mean excretion of chloride in conscious rats at a dose of 30 mg/kg given orally; format: ADME, organism-based; parameters: dose 30 mg/kg, route oral; settings: in vivo, po; method in brief: as §2
[15] = Diuretic activity at 40 mg/kg (screening dose-84.7 umol/kg) in […] in a one stage experiment; T/C = urine vol of treated rats / urine vol of control rats; format: functional; method in brief: as §1
[16] = Diuretic activity at 40 mg/kg (screening dose-90.5 uM/Kg) in […] in a two stage experiment; T/C1.2 = urine vol of treated rats / urine vol of control rats; format: functional; method in brief: as §1
Rattus norvegicus [17] = assay: Mean excretion of potassium in conscious rats at a dose of 1.0 mg/kg given orally; format: ADME, organism-based; parameters: dose 1 mg/kg, route oral; settings: in vivo, po; method in brief: as §2
Rattus norvegicus [18] = organism: Rattus norvegicus; assay: […]; format: ADME, organism-based, Urine; parameters: dose 1 mg/kg, route oral; settings: in vivo, po, 1 mg/kg; method in brief: as §4
Rattus norvegicus [19] = assay: Mean excretion of chloride in conscious rats at a dose of 10 mg/kg given orally; format: ADME, organism-based; parameters: dose 10 mg/kg, route oral; settings: in vivo, po; method in brief: as §2
Rattus norvegicus [20] = organism: Rattus norvegicus; assay: […]; format: ADME, organism-based, Urine; parameters: dose 30 mg/kg, route oral; settings: in vivo, po, 30 mg/kg; method in brief: as §3
Rattus norvegicus [21] = organism: Rattus norvegicus; assay: […]; format: ADME, organism-based, Urine; parameters: dose 100 mg/kg, route oral; settings: in vivo, po, 100 mg/kg; method in brief: as §3
Rattus norvegicus [22] = assay: Mean excretion of sodium in conscious rats at a dose of 10 mg/kg given orally; format: ADME, organism-based; parameters: dose 10 mg/kg, route oral; settings: in vivo, po; method in brief: as §3
Rattus norvegicus [23] = organism: Rattus norvegicus; assay: […]; format: ADME, organism-based, Urine; parameters: dose 10 mg/kg, route oral; settings: in vivo, po, 10 mg/kg; method in brief: as §3
Rattus norvegicus [24] = organism: Rattus norvegicus; assay: […]; format: ADME, organism-based, Urine; parameters: dose 3 mg/kg, route oral; settings: in vivo, po, 3 mg/kg; method in brief: as §3
Rattus norvegicus [25] = assay: Mean excretion of potassium in conscious rats at a dose of 3.0 mg/kg given orally; format: ADME, organism-based; parameters: dose 3 mg/kg, route oral; settings: in vivo, po; method in brief: as §2
Rattus norvegicus [26] = assay: Mean excretion of potassium in conscious rats at a dose of 10 mg/kg given orally; format: ADME, organism-based; parameters: dose 10 mg/kg, route oral; settings: in vivo, po; method in brief: as §2
Rattus norvegicus [27] = assay: Mean excretion of potassium in conscious rats at a dose of 0.3 mg/kg given orally; format: ADME, organism-based; parameters: dose 0.3 mg/kg, route oral; settings: in vivo, po; method in brief: as §2
Rattus norvegicus [28] = assay: Mean excretion of sodium in conscious rats at a dose of 100 mg/kg given orally; format: ADME, organism-based; parameters: dose 100 mg/kg, route oral; settings: in vivo, po; method in brief: as §3
Rattus norvegicus [29] = assay: Mean excretion of Cl- in conscious rats at a dose of 0.3 mg/kg given orally; format: ADME, organism-based, Urine; parameters: dose 0.3 mg/kg, route oral; settings: in vivo, po; method in brief: as §4
Rattus norvegicus [30] = assay: Mean excretion of potassium in conscious rats at a dose of 30 mg/kg given orally; format: ADME, organism-based; parameters: dose 30 mg/kg, route oral; settings: in vivo, po; method in brief: as §2
Rattus norvegicus [31] = assay: Mean excretion of chloride in conscious rats at a dose of 100 mg/kg given orally; format: ADME, organism-based; parameters: dose 100 mg/kg, route oral; settings: in vivo, po; method in brief: as §2

CN(C)CCc1nnc2n1-c1ccc(Cl)cc1C(c1ccccc1)=NC2
T/C 1.2 [1]: 3.04 | T/C 1 [2]: 1.66

CN(C)CC(c1ccccc1)c1nnc2n1-c1ccc(Cl)cc1C(c1ccccc1Cl)=NC2 (stereo not drawn)
T/C 1 [3]: 1.87 | T/C 1.2 [4]: 2.66

CN(C)CC(c1ccccc1)c1nnc2n1-c1ccccc1C(c1ccccc1Cl)=NC2 (stereo not drawn)
T/C 1 [5]: 1.62

COc1cccc(C(CN(C)C)c2nnc3n2-c2ccc(Cl)cc2C(c2ccccc2)=NC3)c1 (stereo not drawn)
Mean excretion of Cl- (Rattus norvegicus [6]): 0.78 m equiv | Mean excretion of K+ (Rattus norvegicus [7]): 0.3 m equiv | Mean excretion of Na+ (Rattus norvegicus [8]): 0.52 m equiv | Mean excretion of Na+ (Rattus norvegicus [9]): 0.79 m equiv | Mean urine volume (Rattus norvegicus [10]): 3.37 mL | Mean excretion of Na+ (Rattus norvegicus [11]): 1.99 m equiv | Mean excretion of Na+ (Rattus norvegicus [12]): 0.64 m equiv | Mean excretion of Cl- (Rattus norvegicus [13]): 0.72 m equiv | Mean excretion of Cl- (Rattus norvegicus [14]): 1.99 m equiv | T/C 1 [15]: 3.18 | T/C 1.2 [16]: 7.31 | Mean excretion of K+ (Rattus norvegicus [17]): 0.21 m equiv | Mean urine volume (Rattus norvegicus [18]): 3.74 mL | Mean excretion of Cl- (Rattus norvegicus [19]): 1.11 m equiv | Mean urine volume (Rattus norvegicus [20]): 12.21 mL | Mean urine volume (Rattus norvegicus [21]): 12.03 mL | Mean excretion of Na+ (Rattus norvegicus [22]): 1.13 m equiv | Mean urine volume (Rattus norvegicus [23]): 5.99 mL | Mean urine volume (Rattus norvegicus [24]): 4.29 mL | Mean excretion of K+ (Rattus norvegicus [25]): 0.17 m equiv | Mean excretion of K+ (Rattus norvegicus [26]): 0.17 m equiv | Mean excretion of K+ (Rattus norvegicus [27]): 0.22 m equiv | Mean excretion of Na+ (Rattus norvegicus [28]): 1.76 m equiv | Mean excretion of Cl- (Rattus norvegicus [29]): 0.59 m equiv | Mean excretion of K+ (Rattus norvegicus [30]): 0.24 m equiv | Mean excretion of Cl- (Rattus norvegicus [31]): 1.8 m equiv

CN(C)CC(c1cccc(Cl)c1)c1nnc2n1-c1ccc(Cl)cc1C(c1ccccc1)=NC2 (stereo not drawn)
T/C 1 [3]: 1.86 | T/C 1.2 [4]: 3.2
